Measurements reported in BindingDB's records for doi:10.1021/jm0100741 (Tohoku University, 2001).
pIC50: −log10 of the molar value.

Tests used:
[1] = biological target: T1, M-phase inducer phosphatase 2 (Mus musculus, UniProt P30306); assay: Inhibitory activity against cell division cycle 25B
T1 sequence (P30306 whole entry): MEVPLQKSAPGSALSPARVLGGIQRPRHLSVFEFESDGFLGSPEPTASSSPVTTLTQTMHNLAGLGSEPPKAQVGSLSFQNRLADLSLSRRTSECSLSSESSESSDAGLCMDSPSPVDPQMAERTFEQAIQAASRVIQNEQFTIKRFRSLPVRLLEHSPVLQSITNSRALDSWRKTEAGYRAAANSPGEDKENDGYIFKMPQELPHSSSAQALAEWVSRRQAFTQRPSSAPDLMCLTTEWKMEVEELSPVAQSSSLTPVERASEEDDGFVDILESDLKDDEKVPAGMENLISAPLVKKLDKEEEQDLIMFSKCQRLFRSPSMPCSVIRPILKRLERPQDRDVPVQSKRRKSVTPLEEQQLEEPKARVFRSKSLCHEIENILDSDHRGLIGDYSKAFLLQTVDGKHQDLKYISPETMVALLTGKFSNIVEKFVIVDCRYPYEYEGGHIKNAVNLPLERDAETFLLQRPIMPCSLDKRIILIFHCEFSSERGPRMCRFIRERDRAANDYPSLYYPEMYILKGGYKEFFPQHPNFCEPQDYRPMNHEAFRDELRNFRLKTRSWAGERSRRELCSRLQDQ

[2] = biological target: Dual specificity protein phosphatase 3 (Homo sapiens, UniProt P51452); assay: Inhibitory activity against vaccinia VH1-related phosphatase (VHR)
Sequence of Dual specificity protein phosphatase 3 (P51452 whole entry): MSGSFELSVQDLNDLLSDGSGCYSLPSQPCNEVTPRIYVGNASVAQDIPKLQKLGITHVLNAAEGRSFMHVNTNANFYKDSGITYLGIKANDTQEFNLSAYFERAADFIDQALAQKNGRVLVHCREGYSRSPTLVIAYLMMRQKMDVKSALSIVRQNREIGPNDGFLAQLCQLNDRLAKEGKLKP
Summary of the method: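 Recombinant VHR expressed in E. coli and purified, used at 0.6 μM with 10 mM pNPP substrate in 50 mM succinate, 1 mM EDTA, 150 mM NaCl, pH 6.0, ± compound. Incubated 3 min at 37 °C, stopped with 1 N NaOH, and activity read as absorbance change at 405 nm.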

For `CC(C)=CCCC(C)CCOC(=O)c1c(O)oc(CO)c1O` (stereo unspecified) [4-Hydroxy-5-hydroxymethyl-2-oxo-2,5-dihydro-furan-3-carboxylic acid 3,7-dimethyl-oct-6-enyl ester], the pIC50 [1] was less than 3.90 and the pIC50 [2] was less than 3.60.
For `O=C(OCc1ccccc1)c1c(O)oc(CO)c1O` [4-Hydroxy-5-hydroxymethyl-2-oxo-2,5-dihydro-furan-3-carboxylic acid benzyl ester], the pIC50 [1] was less than 3.90 and the pIC50 [2] was less than 3.60.
Compound `O=C(OC1CCCCC1)c1c(O)oc(CO)c1O` [4-Hydroxy-5-hydroxymethyl-2-oxo-2,5-dihydro-furan-3-carboxylic acid cyclohexyl ester] has a pIC50 [1] of less than 3.90 and a pIC50 [2] of less than 3.60.
